In ChEMBL document CHEMBL4765245 (Eur J Med Chem, 2020):
Counter-ions that a name gives are not always drawn.

What was measured:
rhinovirus B5 = assay: Antiviral activity against Rhinovirus B5 infected in human HeLa cell line assessed as inhibition of virus-induced cytopathic effect measured after 72 hrs by crystal violet uptake assay; type: functional, organism-based
Method in brief: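 HeLa Ohio monolayers, 1 day old, in 2% FCS medium. Compound added as serial half-log dilutions from 100 μM immediately before rhinovirus infection. CPE read at 72 h by crystal violet staining, elution and OD 550/630 nm, with six cell and six virus controls per plate. Activity calculated per Pauwels; IC50 is the mean of at least 3 experiments.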

Coxsackievirus B3 [1] = assay: Antiviral activity against wild type Coxsackievirus B3 97927 infected in human HeLa cell line assessed as inhibition of virus-induced cytopathic effect measured after 48 hrs by crystal violet uptake assay; type: functional, organism-based
Method in brief: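 Coxsackievirus B3 infection of 2-day-old HeLa Ohio monolayers in 2% FCS medium. Half-log dilutions from 100 μM added just before infection; guanidine hydrochloride served as positive control. Antiviral activity calculated per Pauwels; IC50 is the mean of at least 3 separate tests.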

Coxsackievirus B3 [2] = assay: Antiviral activity against pleconaril-resistant Coxsackievirus B3 97927 11207T/I1092 mutant infected in human HeLa cell line assessed as inhibition of virus-induced cytopathic effect measured after 48 hrs by crystal violet uptake assay; type: functional, organism-based
Method in brief: (§1)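 HeLa Ohio monolayers, 2 days old and confluent, in MEM with 2% FCS. Serial half-log compound dilutions from 100 μM were added just before CVB3 infection. Activity was calculated per Pauwels against six cell and six virus controls; mean IC50 from ≥3 experiments.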

Coxsackievirus B3 [3] = assay: Antiviral activity against pleconaril-resistant Coxsackievirus B3 97927 11207M/I1092 mutant infected in human HeLa cell line assessed as inhibition of virus-induced cytopathic effect measured after 48 hrs by crystal violet uptake assay; type: functional, organism-based; method in brief: as §1
Coxsackievirus B3 [4] = assay: Antiviral activity against Coxsackievirus B3 Nancy infected in human HeLa cell line assessed as inhibition of virus-induced cytopathic effect measured after 48 hrs by crystal violet uptake assay; type: functional, organism-based; method in brief: as §1
rhinovirus B14 = assay: Antiviral activity against Rhinovirus B14 infected in human HeLa cell line assessed as inhibition of virus-induced cytopathic effect measured after 72 hrs by crystal violet uptake assay; type: functional, organism-based
Method in brief: (§2)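 HeLa Ohio monolayers, 1 day old, in 2% FCS medium. Compound added as serial half-log dilutions from 100 μM immediately before rhinovirus infection. Activity calculated per Pauwels; IC50 is the mean of at least 3 experiments.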

HeLa = assay: Cytotoxicity against human HeLa cells assessed as reduction in cell viability incubated for 72 hrs measured by crystal violet based micro plate reader method; conditions: hela, 72 h
Method in brief: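 Two-day-old confluent HeLa Ohio monolayers exposed to half-log dilutions (100 μM downward) in 2% FCS medium for 72 h at 37 °C, 5% CO2. Cells fixed and stained with crystal violet/formalin, dye eluted with acidified citrate-ethanol, OD read at 550/630 nm. Viability expressed relative to six mock-treated controls; CC50 is the mean of at least 3 tests.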

rhinovirus A2 = assay: Antiviral activity against Rhinovirus A2 infected in human HeLa cell line assessed as inhibition of virus-induced cytopathic effect measured after 72 hrs by crystal violet uptake assay; type: functional, organism-based; method in brief: as §2
Coxsackievirus B3 [5] = assay: Antiviral activity against pleconaril-resistant Coxsackievirus B3 97927 11207K/I1092 mutant infected in human HeLa cell line assessed as inhibition of virus-induced cytopathic effect measured after 48 hrs by crystal violet uptake assay; type: functional, organism-based; method in brief: as §1
[6] = Rhinovirus B, HeLa, 72 h, read-out: IC50
[7] = Enterovirus B, 97927, HeLa, 48 h, read-out: IC50
[8] = Enterovirus B, Nancy, HeLa, 48 h, read-out: IC50
[9] = Rhinovirus A, HeLa, 72 h, read-out: IC50

| Structure (SMILES) | IC50 (rhinovirus B5; [6]) [µM] | IC50 (Coxsackievirus B3 [1]; [7]) [µM] | IC50 (Coxsackievirus B3 [2]; read-out: IC50) [µM] | IC50 (Coxsackievirus B3 [3]) [µM] | IC50 (Coxsackievirus B3 [4]; [8]) [µM] | IC50 (rhinovirus B14; [6]) [µM] | CC50 (HeLa) [µM] | IC50 (rhinovirus A2; [9]) [µM] | IC50 (Coxsackievirus B3 [5]; read-out: IC50) [µM] | IC50 (rhinovirus B5) | IC50 (rhinovirus B14) | IC50 (Coxsackievirus B3 [5]) | IC50 (Coxsackievirus B3 [1]) | IC50 (Coxsackievirus B3 [4]) | IC50 (rhinovirus A2) | IC50 (Coxsackievirus B3 [2]) |
| --- | --- | --- | --- | --- | --- | --- | --- | --- | --- | --- | --- | --- | --- | --- | --- | --- |
| CN(C)C(=O)c1cc(CCCOc2ccc(-c3noc(C(F)(F)F)n3)cc2)on1 | 1.74 | 0.458 | 8.11 | 0.02 | 10.8 | 0.04 | 28 | 4.61 | 27.5 | – | – | – | – | – | – | – |
| CNC(=O)c1cc(CCCOc2ccc(-c3noc(C(F)(F)F)n3)cc2C(F)(F)F)on1 | – | 0.02 | 1.04 | 0.06 | 14.1 | – | > 100 | 0.96 | – | Not Active | Not Active | Not Active | – | – | – | – |
| COC(=O)c1cc(CCCOc2c(C)cc(-c3noc(C(F)(F)F)n3)cc2C)on1 | – | 0.06 | 12.8 | 1.53 | 17.9 | 0.37 | 35.4 | 0.36 | 20.4 | Not Active | – | – | – | – | – | – |
| CCOC(=O)c1cc(CCCOc2ccc(-c3noc(C(F)(F)F)n3)cc2NC(C)=O)on1 | – | – | – | – | – | – | > 100 | – | – | Not Active | Not Active | – | Not Active | Not Active | Not Active | – |
| CN(C)C(=O)c1cc(CCCOc2ccc(-c3noc(C(F)(F)F)n3)cc2-n2cccc2)on1 | – | 0.82 | 3.55 | 1.06 | – | 7.34 | 21.2 | 3.21 | – | Not Active | – | – | – | Not Active | – | – |
| COc1cc(-c2noc(C(F)(F)F)n2)ccc1OCCCc1cc(C(=O)N(C)C)no1 | 3.28 | 0.03 | 1.66 | 0.6 | 37.8 | 0.04 | 68 | 1.97 | 51.7 | – | – | – | – | – | – | – |
| Cc1cc(-c2noc(C(F)(F)F)n2)cc(C)c1OCCCc1cc(C(=O)OC(C)C)no1 | – | 0.19 | – | 4.09 | – | 0.43 | 17.9 | 2.43 | – | – | – | Not Active | – | – | – | Not Active |
| CCOC(=O)c1cc(CCCOc2ccc(-c3noc(C(F)(F)F)n3)cc2C(F)(F)F)on1 | – | 0.03 | 1.04 | 0.01 | – | – | 28.4 | 4.89 | – | Not Active | Not Active | – | – | Not Active | – | – |
| N=C(N)N [GUANIDINE HYDROCHLORIDE] | – | 592 | 725 | 682 | 423 | – | – | – | 664 | – | – | – | – | – | – | – |
| CCOC(=O)c1cc(CCCOc2ccc(-c3noc(C(F)(F)F)n3)cc2/N=C/N(C)C)on1 | – | 19.9 | – | – | – | 29.3 | > 100 | – | – | Not Active | – | – | – | Not Active | Not Active | – |
| CN(C)C(=O)c1cc(CCCOc2ccc(-c3noc(C(F)(F)F)n3)cc2N)on1 | – | 4.47 | 14.3 | 2.08 | 27.8 | 0.33 | 90.8 | 18.2 | 51.6 | Not Active | – | – | – | – | – | – |
| CN(C)C(=O)c1cc(CCCOc2ccc(-c3noc(C(F)(F)F)n3)cc2F)on1 | 4.04 | 0.025 | 1.44 | 0.06 | 18.5 | 0.05 | 20.2 | 3.77 | – | – | – | Not Active | – | – | – | – |
| CCOC(=O)c1cc(CCCOc2c(C)cc(-c3noc(C(F)(F)F)n3)cc2C)on1 | – | 0.07 | 20.4 | 0.94 | – | – | 17.2 | – | 11.1 | – | – | – | – | Not Active | – | – |
| CCOC(=O)c1cc(CCCOc2ccc(-c3noc(C(F)(F)F)n3)cc2F)on1 | – | 0.217 | 24.9 | 1.35 | – | 0.5 | 60.2 | – | – | Not Active | – | – | – | Not Active | Not Active | – |
| Cc1cc(-c2noc(C(F)(F)F)n2)cc(C)c1OCCCc1cc(C(=O)NCc2ccccc2)no1 | – | 1.39 | – | 14.4 | – | 0.25 | > 100 | 0.23 | – | – | – | Not Active | – | – | – | Not Active |
| Cc1cc(-c2noc(C(F)(F)F)n2)cc(C)c1OCCCc1cc(-c2ccccc2)no1 | – | 0.14 | 1.69 | 0.28 | – | 0.53 | > 100 | 0.76 | – | Not Active | – | Not Active | – | – | – | – |
| CCNC(=O)c1cc(CCCOc2c(C)cc(-c3noc(C(F)(F)F)n3)cc2C)on1 | – | 0.05 | – | 0.48 | – | 0.18 | > 100 | 0.6 | – | – | – | Not Active | – | – | – | Not Active |
| CCOC(=O)c1cc(CCCOc2ccc(-c3noc(C(F)(F)F)n3)cc2[N+](=O)[O-])on1 | – | 0.148 | 3.99 | 0.18 | – | 2.93 | > 100 | 47.7 | – | Not Active | – | – | – | Not Active | – | – |
| CCOC(=O)c1cc(CCCOc2ccc(-c3noc(C(F)(F)F)n3)cc2N)on1 | – | 20 | – | – | – | 14.3 | > 100 | – | – | Not Active | – | – | – | Not Active | Not Active | – |
| CCOC(=O)c1cc(CCCOc2ccc(-c3noc(C(F)(F)F)n3)cc2-n2cccc2)on1 | – | 10.2 | 14.3 | – | – | – | 57.3 | – | – | Not Active | Not Active | – | – | Not Active | Not Active | – |
| Cc1cc(-c2noc(C(F)(F)F)n2)cc(C)c1OCCCc1cc(-c2ccc(OC(F)(F)F)cc2)no1 | – | – | – | – | – | – | > 100 | – | – | – | – | – | Not Active | – | Not Active | – |
| Cc1cc(CCCOc2c(C)cc(-c3noc(C(F)(F)F)n3)cc2C)on1 [PLECONARIL] | – | – | 3.97 | 2.05 | – | – | 26.2 | – | – | Not Active | – | Not Active | – | Not Active | – | – |
| COc1ccc(-c2cc(CCCOc3c(C)cc(-c4noc(C(F)(F)F)n4)cc3C)on2)cc1OC | – | – | – | – | – | 2.78 | 41.9 | 2.11 | – | – | – | – | Not Active | – | – | – |
| CN(C)C(=O)c1cc(CCCOc2ccc(-c3noc(C(F)(F)F)n3)cn2)on1 | 4.28 | 5.95 | 17.4 | – | 22.2 | 0.12 | 48.8 | – | – | – | – | – | – | – | – | – |
| Cc1cc(-c2noc(C(F)(F)F)n2)cc(C)c1OCCCc1cc(C(N)=O)no1 | – | 0.07 | – | 1.69 | – | 0.22 | > 100 | 0.5 | – | – | – | Not Active | – | – | – | Not Active |
| CCOC(=O)c1cc(CCCOc2ccc(-c3noc(C(F)(F)F)n3)cc2)on1 | – | 0.746 | 42.9 | 6.54 | – | 0.34 | > 100 | – | – | Not Active | – | – | – | Not Active | Not Active | – |
| CC(=O)Nc1cc(-c2noc(C(F)(F)F)n2)ccc1OCCCc1cc(C(=O)N(C)C)no1 | – | 30.1 | 73.2 | 16.1 | – | 18.1 | > 100 | – | – | Not Active | – | – | – | Not Active | Not Active | – |
| CCOC(=O)c1cc(CCCOc2c(OC)cc(-c3noc(C(F)(F)F)n3)cc2[N+](=O)[O-])on1 | – | 1.19 | 43.8 | 10.1 | – | 2.68 | > 100 | 5.63 | – | Not Active | – | – | – | Not Active | – | – |
| CCOC(=O)c1cc(CCCOc2ccc(-c3noc(C(F)(F)F)n3)cc2OC)on1 | 19.4 | 0.49 | 37.3 | 3.41 | – | 0.66 | > 100 | 59.7 | – | – | – | – | – | Not Active | – | – |
